# Results as given in ChEMBL document CHEMBL3407339, “A novel series of thiazolyl-pyrazoline derivatives: synthesis and evaluation of antifungal activity, cytotoxicity and genotoxicity” (Eur J Med Chem, 2015).
# Tested on: Salmonella typhimurium
# Assay: Mutagenicity in Salmonella typhimurium TA98 at 2.5 mg/ml after 48 hrs by AMES MPF assay in presence of Sprague-Dawley rat liver microsomal S9 fraction relative to baseline
# Format: toxicity, organism-based
# Details: salmonella enterica subsp. enterica serovar typhimurium
# In short: (§1)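 Ames MPF fluctuation test with TA98/TA100. Overnight cultures (37 °C, 14–16 h) mixed with exposure medium; ±Aroclor-1254-induced rat liver S9 (final 4.5% v/v). Compounds in DMSO, 0.156–5 mg/mL. 90 min exposure at 37 °C, then indicator medium; 48 wells per concentration, 48 h at 37 °C, in triplicate. Yellow wells counted; fold induction over baseline (mean + 1 SD of zero-dose control).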
row,Compound,fold change (FC)
1,Fc1ccc(C2CC(c3ccc(Cl)s3)=NN2c2nc(-c3ccc(Br)cc3)cs2)cc1 (stereo not drawn),0.68

# Tested on: Salmonella typhimurium
# Assay: Mutagenicity in Salmonella typhimurium TA100 at 0.156 mg/ml after 48 hrs by AMES MPF assay in absence of Sprague-Dawley rat liver microsomal S9 fraction relative to baseline
# Format: toxicity, organism-based
# Details: salmonella enterica subsp. enterica serovar typhimurium
# In short: as §1
row,Compound,fold change (FC)
1,Fc1ccc(C2CC(c3ccc(Cl)s3)=NN2c2nc(-c3ccc(Br)cc3)cs2)cc1 (stereo not drawn),1

# Tested on: Aspergillus flavus
# Assay: Antifungal activity against Aspergillus flavus NRRL 980 after 72 hrs by broth microdilution assay
# Format: functional
# Details: NRRL 980, 72 h
# In short: (§2)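 Compounds dissolved in DMSO, diluted in sterile distilled water from 4 to 0.0039 mg/mL. Molds grown on PDA at 25 °C for 5 days, suspended in double-strength PDB at 10⁵ spores/mL. Incubated at 25 °C for 72 h; mycelial growth read under stereo microscope. MIC = lowest concentration inhibiting visible growth. Ketoconazole reference.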
row,Compound,MIC [mg/L]
1,Fc1ccc(C2CC(c3ccc(Cl)s3)=NN2c2nc(-c3ccc(Br)cc3)cs2)cc1 (stereo not drawn),125

# Tested on: Candida albicans
# Assay: Antifungal activity against Candida albicans ATCC 90028 after 48 hrs by broth microdilution assay
# Format: functional
# Details: ATCC 90028, 48 h
# In short: (§3)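 Broth microdilution of DMSO stocks serially diluted in sterile water (4 to 0.0039 mg/mL). Yeasts grown on SDA at 37 °C for 24 h, suspended in double-strength PDB at 10⁵ spores/mL. Incubated at 37 °C for 48 h, then sprayed with 0.5% aqueous TTC. MIC = lowest concentration inhibiting visible growth. Ketoconazole reference.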
row,Compound,MIC [mg/L]
1,Fc1ccc(C2CC(c3ccc(Cl)s3)=NN2c2nc(-c3ccc(Br)cc3)cs2)cc1 (stereo not drawn),250

# Tested on: Fusarium solani
# Assay: Antifungal activity against Fusarium solani NRRL 13414 after 72 hrs by broth microdilution assay
# Format: functional
# Details: NRRL 13414, 72 h
# In short: as §2
row,Compound,MIC [mg/L]
1,Fc1ccc(C2CC(c3ccc(Cl)s3)=NN2c2nc(-c3ccc(Br)cc3)cs2)cc1 (stereo not drawn),250

# Tested on: Salmonella typhimurium
# Assay: Mutagenicity in Salmonella typhimurium TA98 at 2.5 mg/ml after 48 hrs by AMES MPF assay in absence of Sprague-Dawley rat liver microsomal S9 fraction relative to baseline
# Format: toxicity, organism-based
# Details: salmonella enterica subsp. enterica serovar typhimurium
# In short: as §1
row,Compound,fold change (FC)
1,Fc1ccc(C2CC(c3ccc(Cl)s3)=NN2c2nc(-c3ccc(Br)cc3)cs2)cc1 (stereo not drawn),0

# Tested on: Salmonella typhimurium
# Assay: Mutagenicity in Salmonella typhimurium TA100 at 0.625 mg/ml after 48 hrs by AMES MPF assay in absence of Sprague-Dawley rat liver microsomal S9 fraction relative to baseline
# Format: toxicity, organism-based
# Details: salmonella enterica subsp. enterica serovar typhimurium
# In short: as §1
row,Compound,fold change (FC)
1,Fc1ccc(C2CC(c3ccc(Cl)s3)=NN2c2nc(-c3ccc(Br)cc3)cs2)cc1 (stereo not drawn),0.33

# Tested on: Aspergillus niger
# Assay: Antifungal activity against Aspergillus niger ATCC 1094 after 72 hrs by broth microdilution assay
# Format: functional
# Details: ATCC 1094, 72 h
# In short: as §2
row,Compound,MIC [mg/L]
1,Fc1ccc(C2CC(c3ccc(Cl)s3)=NN2c2nc(-c3ccc(Br)cc3)cs2)cc1 (stereo not drawn),250

# Tested on: Salmonella typhimurium
# Assay: Mutagenicity in Salmonella typhimurium TA98 at 1.25 mg/ml after 48 hrs by AMES MPF assay in presence of Sprague-Dawley rat liver microsomal S9 fraction relative to baseline
# Format: toxicity, organism-based
# Details: salmonella enterica subsp. enterica serovar typhimurium
# In short: as §1
row,Compound,fold change (FC)
1,Fc1ccc(C2CC(c3ccc(Cl)s3)=NN2c2nc(-c3ccc(Br)cc3)cs2)cc1 (stereo not drawn),0.81

# Tested on: not listed separately
# Assay: Cytotoxicity against mouse NIH/3T3 cells after 24 hrs by XTT assay
# Format: cell-based
# Details: NIH3T3, 24 h
# In short: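 A549 cells in RPMI and NIH/3T3 cells in DMEM, each with fetal calf serum, antibiotics and 7.5% NaHCO₃, at 37 °C, 5% CO₂. Seeded at 20,000 cells/well, 24 h, then compounds added in medium at 500–3.9 doses (final DMSO <0.1%) for 24 h. XTT read after 3 h at 480 nm (ref 680 nm). IC₅₀ by non-linear regression; triplicates; cisplatin control.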
row,Compound,IC50 [mg/L]
1,Fc1ccc(C2CC(c3ccc(Cl)s3)=NN2c2nc(-c3ccc(Br)cc3)cs2)cc1 (stereo not drawn),> 500

# Tested on: Salmonella typhimurium
# Assay: Mutagenicity in Salmonella typhimurium TA98 at 0.156 mg/ml after 48 hrs by AMES MPF assay in presence of Sprague-Dawley rat liver microsomal S9 fraction relative to baseline
# Format: toxicity, organism-based
# Details: salmonella enterica subsp. enterica serovar typhimurium
# In short: as §1
row,Compound,fold change (FC)
1,Fc1ccc(C2CC(c3ccc(Cl)s3)=NN2c2nc(-c3ccc(Br)cc3)cs2)cc1 (stereo not drawn),0.68

# Tested on: Nakaseomyces glabratus
# Assay: Antifungal activity against Candida glabrata clinical isolate after 48 hrs by broth microdilution assay
# Format: functional
# Details: not given
# In short: as §3
row,Compound,MIC [mg/L]
1,Fc1ccc(C2CC(c3ccc(Cl)s3)=NN2c2nc(-c3ccc(Br)cc3)cs2)cc1 (stereo not drawn),125

# Tested on: Salmonella typhimurium
# Assay: Mutagenicity in Salmonella typhimurium TA100 at 0.3125 mg/ml after 48 hrs by AMES MPF assay in presence of Sprague-Dawley rat liver microsomal S9 fraction relative to baseline
# Format: toxicity, organism-based
# Details: salmonella enterica subsp. enterica serovar typhimurium
# In short: as §1
row,Compound,fold change (FC)
1,Fc1ccc(C2CC(c3ccc(Cl)s3)=NN2c2nc(-c3ccc(Br)cc3)cs2)cc1 (stereo not drawn),3.92

# Tested on: Pichia kudriavzevii
# Assay: Antifungal activity against Candida krusei NRLL Y 7179 after 48 hrs by broth microdilution assay
# Format: functional
# Details: NRLL Y 7179, 48 h
# In short: as §3
row,Compound,MIC [mg/L]
1,Fc1ccc(C2CC(c3ccc(Cl)s3)=NN2c2nc(-c3ccc(Br)cc3)cs2)cc1 (stereo not drawn),250

# Tested on: Candida tropicalis
# Assay: Antifungal activity against Candida tropicalis NRLL Y 12968 after 48 hrs by broth microdilution assay
# Format: functional
# Details: NRLL Y 12968, 48 h
# In short: as §3
row,Compound,MIC [mg/L]
1,Fc1ccc(C2CC(c3ccc(Cl)s3)=NN2c2nc(-c3ccc(Br)cc3)cs2)cc1 (stereo not drawn),250

# Tested on: Salmonella typhimurium
# Assay: Mutagenicity in Salmonella typhimurium TA98 at 1.25 mg/ml after 48 hrs by AMES MPF assay in absence of Sprague-Dawley rat liver microsomal S9 fraction relative to baseline
# Format: toxicity, organism-based
# Details: salmonella enterica subsp. enterica serovar typhimurium
# In short: as §1
row,Compound,fold change (FC)
1,Fc1ccc(C2CC(c3ccc(Cl)s3)=NN2c2nc(-c3ccc(Br)cc3)cs2)cc1 (stereo not drawn),0

# Tested on: Salmonella typhimurium
# Assay: Mutagenicity in Salmonella typhimurium TA98 at 5 mg/ml after 48 hrs by AMES MPF assay in absence of Sprague-Dawley rat liver microsomal S9 fraction relative to baseline
# Format: toxicity, organism-based
# Details: salmonella enterica subsp. enterica serovar typhimurium
# In short: as §1
row,Compound,fold change (FC)
1,Fc1ccc(C2CC(c3ccc(Cl)s3)=NN2c2nc(-c3ccc(Br)cc3)cs2)cc1 (stereo not drawn),0

# Tested on: Salmonella typhimurium
# Assay: Mutagenicity in Salmonella typhimurium TA100 at 0.156 mg/ml after 48 hrs by AMES MPF assay in presence of Sprague-Dawley rat liver microsomal S9 fraction relative to baseline
# Format: toxicity, organism-based
# Details: salmonella enterica subsp. enterica serovar typhimurium
# In short: as §1
row,Compound,fold change (FC)
1,Fc1ccc(C2CC(c3ccc(Cl)s3)=NN2c2nc(-c3ccc(Br)cc3)cs2)cc1 (stereo not drawn),2.77
